Consider two compounds from ChEMBL document CHEMBL5131507, “Identification of histone deacetylase 10 (HDAC10) inhibitors that modulate autophagy in transformed cells” (Eur J Med Chem, 2022).

In one data set the test system is HEK293. In words: Cytotoxicity against human HEK293 cells assessed as cell viability at 50 uM measured after 24 hrs by Alamar Blue assay. The data set is classed as toxicity, cell-based. The following applies: hek293, 24 h. On the technique in general: Alamar Blue is a resazurin reagent that responds to reducing activity.
The test system of another data set is MV4-11. Kind of data set: Induction of autophagy in human MV4-11 cells assessed as increase in autophagic vesicles at 2 to 15 uM measured by cyto-ID green staining based flow cytometry assay. Type of data set: functional, cell-based. To be noted: dose 2-15 µM. Put shortly: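 MV4-11 cells exposed 2–15 μM for 24 h at 37 °C, 5% CO2, with 10 μM chloroquine added to all samples; solvent-treated control. Harvested, PBS-washed, stained with Cyto-ID Green (1:1000 in phenol-red-free RPMI with 5% FCS, 30 min, 37 °C), washed twice, read by flow cytometry. n = 3; two-way ANOVA.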
Background: A flow cytometer gives signals particle by particle.

Another data set relates to SK-N-BE(2)-C. Kind of data set: Induction of autophagy in human SK-N-BE(2)-C cells assessed as increase in lysosomal compartment measured by pH-dependent LysoTracker DND-99 fluorescence assay. Type of data set: functional, cell-based. Put shortly: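 SK-N-BE(2)-C neuroblastoma cells seeded at 1.5 × 10^5 per well, treated 24 h, then stained 1 h with 50 nM LysoTracker Red DND-99 in medium under standard culture conditions. Washed in ice-cold phenol-red-free RPMI, trypsinized 3 min at 37 °C, pelleted, resuspended in ice-cold phenol-red-free RPMI before measurement.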

For data set [1], the target named is T1, Histone deacetylase 1 (Homo sapiens, UniProt Q13547). In words: Inhibition of recombinant human HDAC1 using ZMAL (Z-(Ac)Lys-AMC as substrate incubated for 20 mins at 10 uM and measured by homogenous fluorescence assay relative to control.
The target of data set [2] is T2, Polyamine deacetylase HDAC10 (Danio rerio, UniProt F1QCV2).
T2 sequence (F1QCV2 whole entry): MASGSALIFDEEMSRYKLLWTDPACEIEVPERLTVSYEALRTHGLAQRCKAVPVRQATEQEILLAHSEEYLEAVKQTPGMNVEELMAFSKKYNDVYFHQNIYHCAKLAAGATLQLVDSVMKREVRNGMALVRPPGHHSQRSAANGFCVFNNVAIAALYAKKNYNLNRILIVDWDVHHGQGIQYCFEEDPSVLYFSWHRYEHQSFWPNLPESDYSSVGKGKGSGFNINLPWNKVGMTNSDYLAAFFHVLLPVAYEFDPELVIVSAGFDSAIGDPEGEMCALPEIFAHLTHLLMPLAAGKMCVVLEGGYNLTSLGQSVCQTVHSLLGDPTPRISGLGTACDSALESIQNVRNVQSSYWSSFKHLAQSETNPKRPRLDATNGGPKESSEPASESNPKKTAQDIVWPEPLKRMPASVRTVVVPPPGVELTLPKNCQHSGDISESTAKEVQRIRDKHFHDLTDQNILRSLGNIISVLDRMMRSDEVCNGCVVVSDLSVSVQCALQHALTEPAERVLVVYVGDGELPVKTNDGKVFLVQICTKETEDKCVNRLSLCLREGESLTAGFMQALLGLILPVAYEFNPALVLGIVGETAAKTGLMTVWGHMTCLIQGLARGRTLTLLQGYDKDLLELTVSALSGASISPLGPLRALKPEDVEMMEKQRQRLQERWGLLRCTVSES
In words: Inhibition of zebra fish HDAC10 using Ac-spermidine-AMC as substrate incubated for 25 mins and measured by fluorescence assay. Put shortly: (§1)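 Ac-spermidine-AMC at 10.5 μM final in pH 7.9 phosphate buffer (NaCl, EDTA, glycerol, Mesna, Tween 20); inhibitors in DMSO. 25 min at 25 °C, stopped with NDA in borate pH 9.5. Read at Ex 330/Em 390 nm; IC50 by nonlinear regression.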

In data set [3] the target is T3, Protein deacetylase HDAC6 (Homo sapiens, UniProt Q9UBN7).
T3 sequence (Q9UBN7 whole entry): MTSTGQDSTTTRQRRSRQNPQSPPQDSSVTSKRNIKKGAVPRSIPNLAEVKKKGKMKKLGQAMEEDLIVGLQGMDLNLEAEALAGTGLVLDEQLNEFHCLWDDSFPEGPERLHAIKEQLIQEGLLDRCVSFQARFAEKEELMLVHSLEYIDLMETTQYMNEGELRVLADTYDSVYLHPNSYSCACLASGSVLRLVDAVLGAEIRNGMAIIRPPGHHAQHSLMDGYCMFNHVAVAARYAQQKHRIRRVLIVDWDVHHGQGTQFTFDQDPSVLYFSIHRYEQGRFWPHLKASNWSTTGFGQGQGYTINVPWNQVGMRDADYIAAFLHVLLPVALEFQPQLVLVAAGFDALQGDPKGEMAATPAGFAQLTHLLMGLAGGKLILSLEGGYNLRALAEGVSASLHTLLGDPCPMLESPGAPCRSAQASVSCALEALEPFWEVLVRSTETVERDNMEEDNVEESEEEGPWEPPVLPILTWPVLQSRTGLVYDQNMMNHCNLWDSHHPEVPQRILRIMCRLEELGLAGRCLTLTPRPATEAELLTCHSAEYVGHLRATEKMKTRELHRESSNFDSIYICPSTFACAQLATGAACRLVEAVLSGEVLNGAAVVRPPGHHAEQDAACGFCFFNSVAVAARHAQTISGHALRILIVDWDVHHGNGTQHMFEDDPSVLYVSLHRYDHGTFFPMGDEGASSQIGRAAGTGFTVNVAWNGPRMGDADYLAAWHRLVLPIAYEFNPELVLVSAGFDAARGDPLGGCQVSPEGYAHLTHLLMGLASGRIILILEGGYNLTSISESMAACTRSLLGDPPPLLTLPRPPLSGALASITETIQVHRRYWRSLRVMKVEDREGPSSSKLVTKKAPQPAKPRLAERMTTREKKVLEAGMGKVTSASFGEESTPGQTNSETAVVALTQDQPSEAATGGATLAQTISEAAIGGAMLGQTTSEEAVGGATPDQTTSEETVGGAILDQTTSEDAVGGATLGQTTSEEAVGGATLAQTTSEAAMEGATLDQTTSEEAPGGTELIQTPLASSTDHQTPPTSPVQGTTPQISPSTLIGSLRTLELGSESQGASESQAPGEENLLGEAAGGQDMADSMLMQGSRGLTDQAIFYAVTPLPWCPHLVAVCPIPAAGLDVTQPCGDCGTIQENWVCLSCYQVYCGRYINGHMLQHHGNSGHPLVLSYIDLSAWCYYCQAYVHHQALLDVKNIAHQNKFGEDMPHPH
In words: Inhibition of recombinant human HDAC6 using ZMAL (Z-(Ac)Lys-AMC as substrate incubated for 20 mins and measured by homogenous fluorescence assay.

Data set [4] has as its target T1, Histone deacetylase 1. In words: Inhibition of recombinant human HDAC1 using ZMAL (Z-(Ac)Lys-AMC as substrate incubated for 20 mins at 1 uM and measured by homogenous fluorescence assay relative to control.
The target in data set [5] is T4, Histone deacetylase 8 (Homo sapiens) (UniProt Q9BY41).
T4 sequence (whole entry): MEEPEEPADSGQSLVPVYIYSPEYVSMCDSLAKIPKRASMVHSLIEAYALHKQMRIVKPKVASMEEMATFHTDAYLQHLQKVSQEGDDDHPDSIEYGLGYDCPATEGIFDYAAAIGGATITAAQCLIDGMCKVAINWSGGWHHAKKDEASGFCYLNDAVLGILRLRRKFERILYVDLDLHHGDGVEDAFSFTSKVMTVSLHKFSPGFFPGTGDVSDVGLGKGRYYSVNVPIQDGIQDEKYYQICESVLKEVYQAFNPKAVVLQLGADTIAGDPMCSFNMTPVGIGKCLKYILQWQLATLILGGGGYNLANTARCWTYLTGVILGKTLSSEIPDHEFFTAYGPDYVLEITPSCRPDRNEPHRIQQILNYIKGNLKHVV
Kind of data set: Inhibition of recombinant human HDAC8 using H2N-Arg- His-Lys(Ac)-Lys(Ac)-AMC as substrate incubated for 90 mins at 1 uM and measured after 20 mins by fluorescence assay relative to control. Put shortly: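 Recombinant hHDAC8 run per a commercial fluorometric HDAC8 kit protocol. Substrate H2N-Arg-His-Lys(Ac)-Lys(Ac)-AMC at 50 μM with enzyme and rising inhibitor concentrations, 90 min at 37 °C. Stop solution with inhibitor plus trypsin added, developed 20 min at 37 °C. Read at Ex 355/Em 460 nm.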

In data set [6] the target is T5, Polyamine deacetylase HDAC10 (Danio rerio) (UniProt F1QCV2).
T5 sequence (whole entry): T2 sequence (F1QCV2 whole entry)
In words: Inhibition of zebra fish HDAC10 using Ac-spermidine-AMC as substrate incubated for 25 mins at 1 uM and measured by fluorescence assay relative to control. In outline:
as §1

The structures appear in SMILES notation. Active and inactive are the calls of the source. No cut-off for these calls is given here.

T1 sequence (Q13547 whole entry): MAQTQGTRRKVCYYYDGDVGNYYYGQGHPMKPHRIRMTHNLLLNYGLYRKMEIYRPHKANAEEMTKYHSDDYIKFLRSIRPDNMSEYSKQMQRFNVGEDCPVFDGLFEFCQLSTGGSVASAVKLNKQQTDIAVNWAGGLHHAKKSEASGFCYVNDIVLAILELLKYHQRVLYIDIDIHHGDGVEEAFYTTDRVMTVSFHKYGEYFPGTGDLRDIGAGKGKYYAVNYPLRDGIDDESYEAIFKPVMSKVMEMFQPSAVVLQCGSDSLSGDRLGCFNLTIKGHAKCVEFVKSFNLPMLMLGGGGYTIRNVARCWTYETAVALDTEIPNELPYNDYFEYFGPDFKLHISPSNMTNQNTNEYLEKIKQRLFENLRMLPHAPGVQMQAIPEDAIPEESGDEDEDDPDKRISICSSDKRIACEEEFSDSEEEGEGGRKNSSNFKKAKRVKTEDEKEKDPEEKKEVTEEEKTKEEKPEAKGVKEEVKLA

With `O=C(/C=C/C1CCN(CCc2c[nH]c3ccccc23)CC1)NO`, in the data set on HEK293, the Activity is reported as 77.3%. Further, the outcome with MV4-11 and in the data set on SK-N-BE(2)-C was Active. The inhibition on Histone deacetylase 1 [1] was 54%; at Histone deacetylase 1 [4] it was 7%. In addition, the IC50 in data set [2] came to 29 nM; in data set [3], 4800 nM.
For the compound `O=C(NO)c1ccc(CN2CCCCC2)cc1`, the Activity in the data set on HEK293 was found to be 92.6%. For the same compound, the inhibition is 5% in data set [5] and 4% in [6].

The inhibition is the drop in the measured response relative to a control, in per cent. For orientation: IC50 means the concentration at which inhibition is half-maximal.
